# Screening results deposited in PubChem by several laboratories.
# iPSC survival up: enhancers of human iPSC single-cell survival. hiPSC single-cell survival, ATPlite luminescence; 100% = ROCK inhibitor wells, 0% = DMSO. survival enhancement, % at 20 µM. hit rate 0.044% among 360,000. AID 602274; in the data active = survival enhancement above about 18%;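 note: cells exposed to compounds for 16 hours before the ATP read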
# PG9 binder: PG9 antibody binding by small molecule; TR-FRET gp120-PG9 antibody binding; hit rate 0.43% among 360,000; inhibition, % at 6.7 µM; AID 624416; in the data active = inhibition above about 8.5%
# H9c2 TAG inh: triacylglycerol accumulation inhibition. H9c2 cells, Nile Red lipid (TAG) fluorescence; cells loaded with 200 µM oleic acid. inhibition, % at 12.5 µM. hit rate 0.66% among 230,000. AID 651582;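 active = pattern-corrected inhibition of lipid staining of at least 50% with the nuclear-stain viability signal not falling by more than 50%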;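 note: 0% = DMSO wells and 100% = triacsin C control wells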
# T cruzi inh: T. cruzi replication inhibition. T. cruzi beta-gal in NIH3T3, luminescence, 90 h. inhibition, % (concentration not given with the values). hit rate 1.4% among 300,000. AID 1885;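 active = mean inhibition across valid replicates above about 55%, limit read from the data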;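 note: signal also drops with host cell toxicity which is not excluded here; 0% = plate median of DMSO wells and 100% = zero luminescence signal; higher percent means less beta-gal luminescence so fewer parasites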
#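 Test system: β-gal T. cruzi (Tulahuen C4) inside NIH/3T3 cells / Quantity: 5,000 cells/well / Measured by: luminescence from GalScreen with 0.05% NP40, read after 60 min / Medium: DMEM plus 2% FBS / Measure: parasite load inhibition, % / Reagent: Tulahuen C4 trypomastigotes, 5000/well / Schedule: co-culture of at least 90 h after 3 h attachment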
# beta cell repl: inducers of beta-cell replication in MIN6 cells; MIN6 cells proliferation, ATPlite luminescence, 48 h; cells starved in 0.2% serum; 100% = growth in 10% serum; proliferation, % at 10 µM; hit rate 0.29% among 330,000;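 active = compounds whose signal lies at least 3.5 SD above the mean of all wells on their plate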;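 note: 0% = DMSO-treated cells in low-serum medium and 100% = 10% serum control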
# NR1D1 modulator: Rev-erb alpha (human) modulation | Rev-erbα–FITC-DNA binding, fluorescence polarization, 90 min | activity, % at 10 µM | hit rate 0.79% among 370,000 | AID 1259318;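 active = activity above about 14%, limit read from the data; passing the limit was not always enough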;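 note: 0% = DMSO wells with 35 nM protein and 100% = DMSO wells with 750 nM protein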
# Target sequence (P20393 whole entry, looked up): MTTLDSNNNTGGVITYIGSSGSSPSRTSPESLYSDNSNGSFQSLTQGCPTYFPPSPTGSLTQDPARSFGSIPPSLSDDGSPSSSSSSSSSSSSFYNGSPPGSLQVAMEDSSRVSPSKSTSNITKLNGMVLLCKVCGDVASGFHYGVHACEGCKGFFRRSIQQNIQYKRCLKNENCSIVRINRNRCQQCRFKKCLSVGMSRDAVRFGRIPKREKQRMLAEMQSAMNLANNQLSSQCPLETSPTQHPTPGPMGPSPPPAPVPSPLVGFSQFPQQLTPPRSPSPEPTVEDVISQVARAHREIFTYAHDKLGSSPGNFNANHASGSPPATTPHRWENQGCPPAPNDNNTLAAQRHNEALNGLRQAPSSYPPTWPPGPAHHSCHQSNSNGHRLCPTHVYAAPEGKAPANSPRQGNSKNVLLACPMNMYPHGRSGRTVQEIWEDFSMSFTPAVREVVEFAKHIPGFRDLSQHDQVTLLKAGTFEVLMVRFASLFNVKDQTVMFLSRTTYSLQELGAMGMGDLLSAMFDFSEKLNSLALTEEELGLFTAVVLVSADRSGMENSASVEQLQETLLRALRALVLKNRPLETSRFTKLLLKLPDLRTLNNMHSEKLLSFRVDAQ
# PG9 bind confirm: PG9 antibody binding, confirmed; inhibition, % at 6.7 µM; shares compounds with PG9 binder; hit rate 90% among 1,500; AID 651571; TR-FRET PG9 antibody binding, biochemical; in the data active = inhibition above about 9%
# PGV04 counter: PGV04 control antibody binding, counter-screen; TR-FRET PGV04 antibody-gp120 binding, biochemical; hit rate 95% among 1,500; shares compounds with PG9 binder; inhibition, % at 6.7 µM; in the data active = inhibition above about 9.5%
# PG9 binder DR: small molecules binding HIV-1 gp120 antibody PG9; IC50, µM; shares compounds with PG9 binder; 95 tested, under 10 active; TR-FRET PG9 antibody-gp120 binding inhibition; AID 651848; in the data active = IC50 below about 10 µM
# PGV04 binding DR: PGV04 binding, dose response counter-screen; IC50, µM; hit rate 20% among 95; TR-FRET binding to control antibody PGV04; shares compounds with PG9 binder
# PG126 binding DR: binds control antibody PG126 in PG9 counter-screen; hit rate 20% among 95; IC50, µM; AID 651939; shares compounds with PG9 binder; TR-FRET binding to antibody PG126, counterscreen
# NR1D1 mod conf: confirmation of modulators of human Rev-erb alpha DNA binding. shares compounds with NR1D1 modulator. Rev-erb alpha FITC-DNA binding, fluorescence polarization, 90 min. activation, % at 25 µM. hit rate 61% among 3,000. AID 1259319;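 active = activation at or above a set limit, or at least 3 SD above the negative control mean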;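 note: 0% = 35 nM protein with DMSO and 100% = 750 nM protein high control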
# RORg DNA counter: RORgamma DNA-binding activity, dose-response counter-screen | shares compounds with NR1D1 modulator | purified RORgamma protein-FITC-DNA binding, fluorescence polarization | IC50, µM | hit rate 8% among 910 | AID 1259320;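 active = Compounds whose fitted half-maximal concentration for disrupting protein-DNA binding is below 10 micromolar; the record names Rev-erb in its text, so the target is in doubt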
# * = called active by the depositor; i = inactive; / = not tested or not shown. Only some compounds are listed: those with a hit (about 2.9% of all), similar ones and a draw of the others. Cut-off read from the data, not from the text of the source, unless noted: active = IC50 below about 9 µM; inactive = the rest.
SMILES,iPSC survival up,PG9 binder,H9c2 TAG inh,T cruzi inh,beta cell repl,NR1D1 modulator,PG9 bind confirm,PGV04 counter,NR1D1 mod conf,RORg DNA counter,others
O=C(O)CSc1nc2ccccc2nc1Cc1ccccc1F,0,10*,/,-10,0,22*,16*,27*,12,/,
Cn1c(=O)[nH]c(=O)c2c1nc(Br)n2C/C=N/NC(=O)c1ccccc1,1,-1,-23,-2,-2,-1,/,/,/,/,
CCOc1ccc(C(=O)Nc2nc(C)c(C(=O)OC)s2)cc1,-1,12*,-32,-16,-4,50*,38*,71*,81*,i,
CCS(=O)(=O)N1CCC(C(=O)NCc2ccccn2)CC1,2,-1,/,-5,1,0,/,/,/,/,
Cc1cccc2cc(C#N)c(SCC(=O)Nc3ccccc3N3CCOCC3)nc12,-3,17*,23,-5,-1,48*,17*,39*,44*,>40,
FC(F)(F)c1cccc(NC(=S)NCCc2ccccn2)c1,2,-1,/,7,-2,3,/,/,/,/,
Cc1cc(Br)cc(Cl)c1OCC(=O)NC(=O)NCc1ccccc1,0,-2,/,10,2,0,/,/,/,/,
O=C(COc1ccc2ccccc2c1Br)NNC(=O)Nc1ccccc1,-1,37*,/,1,-2,281*,41*,48*,381*,4*,
Cc1ccc(NC(=O)CN(C)C(=O)COc2ncnc3ccc(Br)cc23)cc1,-1,21*,-3,/,0,21*,9.1*,8,17*,/,PG9 binder DR=i;PGV04 binding DR=i;PG126 binding DR=i
O=C(COc1ccc(S(=O)(=O)Nc2ccccc2)cc1)NCc1cccnc1,0,2,/,0,0,1,/,/,/,/,
Cc1ccc2nc(NC(=O)c3ccc4c(c3)OCO4)sc2c1,-2,18*,/,14,-3,29*,21*,32*,12,/,
CCOC(=O)C1(Cc2ccccc2)CCN(Cc2cccn2-c2cccnc2)CC1,-1,-2,-5,10,-1,-2,/,/,/,/,
N#Cc1c(-c2ccccc2)cc(-c2ccccc2)nc1Br,0,8.7*,/,8,-1,29*,14*,17*,10,/,
COc1ccc(NC(=O)COC(=O)c2cc(SC)ccc2Cl)c(OC)c1,0,18*,/,-14,-1,34*,30*,45*,29*,/,
COc1ccccc1-c1noc(-c2cccnc2)n1,-1,-1,13,-3,-1,2,/,/,/,/,
Cc1ccc2nc(SCC(=O)NCc3cccs3)c(C#N)cc2c1,0,15*,/,-4,-3,47*,37*,49*,22*,/,
Cc1ccc(-c2cc3ncc(C#N)c(N)n3n2)cc1,-4,37*,/,-21,6,47*,48*,63*,12,/,
Cn1c2ccccc2c(=O)c2c(=O)n(Cc3ccccc3)c(-c3ccc(F)cc3)nc21,2,21*,-3,/,-1,28*,28*,39*,30*,/,
COc1cccc(-c2nc(NCC3CCCO3)c3ccccc3n2)c1O (stereo unspecified),1,-2,33,22,-2,2,/,/,/,/,
O=C(NNC(=O)C1CC1c1ccccc1)c1cccc([N+](=O)[O-])c1 (stereo unspecified),-1,-2,/,-5,1,2,/,/,/,/,
Cc1ccc(C)c(Oc2cc(NC(=O)CCCn3nc(C)c([N+](=O)[O-])c3C)cc([N+](=O)[O-])c2)c1,0,0,/,52,0,9,/,/,/,/,
CCOC(=O)c1sc2nc[nH]c(=O)c2c1C,-3,0,1,-8,4,-1,/,/,/,/,
O=C(NCc1cccnc1)c1ccc(Cn2c(=S)[nH]c3ccc(Br)cc3c2=O)cc1,0,10*,-2,12,-2,9,13*,13*,/,/,
CC(=O)Nc1ccc(NC(=O)C(C)OC(=O)/C(C#N)=C/c2ccc(N(C)C)cc2)cc1 (stereo unspecified),0,17*,-7,1,2,18*,20*,37*,14*,/,
Cc1ccc(NC(=S)Nc2nc(CC(=O)Nc3ccccc3)cs2)cc1,-1,16*,-20,-26,-2,101*,11*,9.7*,91*,>40,PG9 binder DR=>67;PGV04 binding DR=i;PG126 binding DR=i
SMILES,iPSC survival up,PG9 binder,H9c2 TAG inh,T cruzi inh,beta cell repl,NR1D1 modulator,PG9 bind confirm,PGV04 counter,NR1D1 mod conf,RORg DNA counter,others
CCOC(=O)Cn1c(COc2ccccc2OC)[n+](C)c2ccccc21,0,1,4,5,1,1,/,/,/,/,
CCCOc1ccc2cc(C(=O)NCc3ccccc3)c(=O)oc2c1,0,11*,/,0,0,70*,38*,56*,29*,/,
Cc1cc(C)c(C#N)c(SCCS(=O)(=O)Cc2ccc(Cl)cc2)n1,-1,11*,/,-7,-7,36*,22*,31*,18*,/,
CCOC(=O)CSc1nc2cc(OCC)ccc2cc1C#N,1,28*,/,15,-4,83*,38*,58*,72*,>40,
CC(=O)Nc1sc(C)c(C)c1C(=O)OCC(=O)NCc1ccc(F)cc1,0,9.3*,-11,/,-2,17*,13*,19*,16*,/,
Cc1cc(=O)oc2cc(NC(=O)C3COc4ccccc4O3)ccc12 (stereo unspecified),-2,16*,/,1,1,11,39*,33*,/,/,PG9 binder DR=>67;PGV04 binding DR=i;PG126 binding DR=i
COc1ccc(NC(=O)NNC(=O)COc2ccc3cc(Br)ccc3c2)c(OC)c1,0,61*,10,11,-6,118*,63*,74*,111*,>40,
